Ki and Ratio Ki data for 15 compounds are collected here from ChEMBL document CHEMBL2177027, “Exploring the directionality of 5-substitutions in a new series of 5-alkylaminopyrazolo[4,3-e]1,2,4-triazolo[1,5-c]pyrimidine as a strategy to design novel human a(3) adenosine receptor antagonists” (J Med Chem, 2012).

pKi: −log10 of the molar value.

One experiment addresses T1, Adenosine receptor A2b (Homo sapiens, UniProt P29275).
T1 sequence (P29275 whole entry): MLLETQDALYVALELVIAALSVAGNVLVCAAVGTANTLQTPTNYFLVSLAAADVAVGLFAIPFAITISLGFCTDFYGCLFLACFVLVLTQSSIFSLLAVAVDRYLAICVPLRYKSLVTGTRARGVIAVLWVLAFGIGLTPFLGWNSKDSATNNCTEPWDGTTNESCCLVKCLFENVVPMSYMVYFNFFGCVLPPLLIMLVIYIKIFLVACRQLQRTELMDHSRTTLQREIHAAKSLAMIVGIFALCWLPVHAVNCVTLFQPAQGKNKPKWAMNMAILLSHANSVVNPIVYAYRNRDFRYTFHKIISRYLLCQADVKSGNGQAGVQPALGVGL
Put plainly: Antagonist activity at human adenosine A2B receptor expressed in CHO cells assessed as NECA-induced adenylate cyclase activity. It is filed as functional, cell-based. A digest of the protocol:
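Membranes from stably transfected CHO cells made with a single high-speed spin of the homogenate. Incubated 20 min with about 150 000 cpm [α-³²P]ATP in mixture lacking EDTA and NaCl. IC50 taken from concentration-dependent inhibition of NECA-stimulated adenylyl cyclase using Hill equation.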

The target in the next experiment is T2, Adenosine receptor A1 (Homo sapiens, UniProt P30542).
T2 sequence (P30542 whole entry): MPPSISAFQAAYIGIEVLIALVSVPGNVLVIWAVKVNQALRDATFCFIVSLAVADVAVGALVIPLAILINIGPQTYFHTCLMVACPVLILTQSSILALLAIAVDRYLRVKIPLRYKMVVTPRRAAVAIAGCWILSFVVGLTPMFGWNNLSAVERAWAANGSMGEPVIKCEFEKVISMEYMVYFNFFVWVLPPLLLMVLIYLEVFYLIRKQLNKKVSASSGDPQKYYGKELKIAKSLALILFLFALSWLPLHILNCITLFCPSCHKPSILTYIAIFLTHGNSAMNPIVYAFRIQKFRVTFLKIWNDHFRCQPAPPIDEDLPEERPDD
Put plainly: Displacement of [3H]CCPA from human adenosine A1 receptor expressed in CHO cell membrane. It is filed as cell membranes. A digest of the protocol: (§1)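 CHO cells stably transfected with the human receptor subtype. Membranes were prepared by a 1000g spin to clear fragments and nuclei, then pelleted from the supernatant at 100 000g. Pellet was resuspended in the respective binding buffer, frozen in liquid nitrogen and stored until radioligand competition binding.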
Background: Loss of bound radioactivity is the signal in a displacement assay; it reports binding, not function.

Experiment [1] has as its target Adenosine receptors; A1 & A3 (Homo sapiens) (UniProt P30542+P0DMS8). Put plainly: Selectivity ratio of Ki for human adenosine A1 receptor expressed in CHO cell membrane to Ki for human adenosine A3 receptor expressed in CHO cell membrane. It is filed as cell-based.
A short description of experiment [2]: Selectivity ratio of Ki for human adenosine A1 receptor expressed in CHO cell membrane to Ki for human adenosine A2A receptor expressed in CHO cell membrane. It is filed as cell-based.
The target of the next experiment is T3, Adenosine receptor A3 (Homo sapiens, UniProt P0DMS8).
T3 sequence (P0DMS8 whole entry): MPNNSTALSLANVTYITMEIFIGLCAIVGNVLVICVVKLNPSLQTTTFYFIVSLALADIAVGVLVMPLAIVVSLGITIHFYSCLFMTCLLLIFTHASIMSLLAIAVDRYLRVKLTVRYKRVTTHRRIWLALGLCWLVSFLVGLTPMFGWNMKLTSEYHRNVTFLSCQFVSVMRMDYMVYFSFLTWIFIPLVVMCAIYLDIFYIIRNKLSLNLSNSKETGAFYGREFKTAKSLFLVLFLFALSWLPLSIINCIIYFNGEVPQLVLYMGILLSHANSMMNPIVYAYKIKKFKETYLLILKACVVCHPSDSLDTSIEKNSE
Put plainly: Displacement of [3H]NECA from human adenosine A3 receptor expressed in CHO cell membrane. It is filed as cell membranes. A digest of the protocol:
as §1

Experiment [3] can be described thus: Selectivity ratio of Ki for human adenosine A2A receptor expressed in CHO cell membrane to Ki for human adenosine A3 receptor expressed in CHO cell membrane. It is filed as cell-based.
The next experiment addresses Adenosine receptor A2a (Homo sapiens, UniProt P29274). Put plainly: Displacement of [3H]NECA from human adenosine A2A receptor expressed in CHO cell membrane. It is filed as cell membranes. A digest of the protocol:
as §1

Adenosine receptor A2a, sequence (P29274 whole entry): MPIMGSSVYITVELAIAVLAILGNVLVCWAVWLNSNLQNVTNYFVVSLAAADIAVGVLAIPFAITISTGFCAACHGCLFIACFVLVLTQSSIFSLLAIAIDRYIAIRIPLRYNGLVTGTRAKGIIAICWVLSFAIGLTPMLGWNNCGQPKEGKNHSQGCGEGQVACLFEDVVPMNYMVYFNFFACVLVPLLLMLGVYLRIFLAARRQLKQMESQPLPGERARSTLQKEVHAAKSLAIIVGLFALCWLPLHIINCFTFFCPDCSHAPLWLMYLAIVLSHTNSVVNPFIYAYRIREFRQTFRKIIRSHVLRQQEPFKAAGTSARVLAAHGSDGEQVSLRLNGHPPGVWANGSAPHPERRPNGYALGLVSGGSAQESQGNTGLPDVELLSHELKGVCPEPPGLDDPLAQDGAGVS

With `CC[C@H](C)Nc1nc2nn(C)cc2c2nc(-c3ccco3)nn12`, the pKi is 5.59 at Adenosine receptor A2b, 6.89 at Adenosine receptor A1, 7.96 at Adenosine receptor A3 and 6.61 at Adenosine receptor A2a. Moreover, the Ratio Ki in experiment [1] stood at 11.7; in experiment [2] it was 0.53; in experiment [3] it was 22.2.
Take `CN1CCN(c2nc3nn(C)cc3c3nc(-c4ccco4)nn23)CC1`: the pKi at Adenosine receptor A2b was below 5.00; at Adenosine receptor A1, 4.82; at Adenosine receptor A3, 5.88; at Adenosine receptor A2a it was 5.11. Further, the Ratio Ki in experiment [1] is 11.4; in experiment [2] it was 1.98; in experiment [3], 5.78.
On to `CONc1nc2nn(C)cc2c2nc(-c3ccco3)nn12`, for which the negative-log Ki (pKi) on Adenosine receptor A2b is 5.07; on Adenosine receptor A1, 5.56; at Adenosine receptor A3, 6.39; at Adenosine receptor A2a it was 6.73. Moreover, the Ratio Ki worked out at 6.81 in experiment [1], 14.9 in experiment [2] and 0.46 in experiment [3].
Take `CN(Cc1ccccc1)c1nc2nn(C)cc2c2nc(-c3ccco3)nn12`: the pKi on Adenosine receptor A2b was below 5.00; at Adenosine receptor A1, 6.25; at Adenosine receptor A3, 7.74; at Adenosine receptor A2a it was 5.97. For the same compound, the Ratio Ki is 31.4 in experiment [1], 0.52 in experiment [2] and 60 in experiment [3].
As for `Cn1cc2c(nc(NCC3CCCCC3)n3nc(-c4ccco4)nc23)n1`, the pKi on Adenosine receptor A2b was 5.02; on Adenosine receptor A1, 6.10; on Adenosine receptor A3, 7.33; on Adenosine receptor A2a, 6.09. Also, the Ratio Ki in experiment [1] is 17; in experiment [2] it was 0.98; in experiment [3], 17.2.
As for `Cn1cc2c(nc(NCCCCCCO)n3nc(-c4ccco4)nc23)n1`, the pKi on Adenosine receptor A2b is below 5.00; at Adenosine receptor A1 it was 6.32; at Adenosine receptor A3 it was 6.81; on Adenosine receptor A2a it was 6.96. The Ratio Ki came to 3.1 in experiment [1], 4.43 in experiment [2] and 0.7 in experiment [3].
As to `Cn1cc2c(nc(NCCOc3ccccc3)n3nc(-c4ccco4)nc23)n1`, the pKi was 5.12 on Adenosine receptor A2b, 6.19 at Adenosine receptor A1, 7.41 at Adenosine receptor A3 and 6.92 at Adenosine receptor A2a. Besides, the Ratio Ki in experiment [1] amounted to 16.7; in experiment [2], 5.34; in experiment [3] it was 3.13.
Consider `CCN(CCO)c1nc2nn(C)cc2c2nc(-c3ccco3)nn12`, for which the negative-log Ki (pKi) at Adenosine receptor A2b was below 5.00; on Adenosine receptor A1, 4.82; on Adenosine receptor A3 it was 5.87; at Adenosine receptor A2a, 5.19. The Ratio Ki is 11 in experiment [1], 2.33 in experiment [2] and 4.73 in experiment [3].
With `CCCCN(C)c1nc2nn(C)cc2c2nc(-c3ccco3)nn12`, the pKi on Adenosine receptor A2b was below 5.00; at Adenosine receptor A1, 5.97; on Adenosine receptor A3 it was 7.44; at Adenosine receptor A2a, 5.86. The Ratio Ki in experiment [1] stood at 28.9; in experiment [2], 0.77; in experiment [3], 37.6.
Consider `CCCCCCC(C)Nc1nc2nn(C)cc2c2nc(-c3ccco3)nn12` (stereo not given), for which the pKi is below 5.00 at Adenosine receptor A2b, 6.58 on Adenosine receptor A1, 7.62 on Adenosine receptor A3 and 6.15 on Adenosine receptor A2a. The Ratio Ki in experiment [1] stood at 11.1; in experiment [2] it was 0.38; in experiment [3] it was 29.4.
Regarding `Cn1cc2c(nc(NCCCO)n3nc(-c4ccco4)nc23)n1`, the negative-log Ki (pKi) was 5.03 at Adenosine receptor A2b, 6.67 on Adenosine receptor A1, 6.62 at Adenosine receptor A3 and 6.81 on Adenosine receptor A2a. The values for the Ratio Ki in experiment [1], in experiment [2] and in experiment [3] were 0.88, 1.37 and 0.64, respectively.
For `COc1ccc(CNc2nc3nn(C)cc3c3nc(-c4ccco4)nn23)cc1`, the pKi at Adenosine receptor A2b was 5.01; on Adenosine receptor A1 it was 6.35; at Adenosine receptor A3, 8.16; on Adenosine receptor A2a, 6.75. For the same compound, the Ratio Ki was 63.9 in experiment [1], 2.5 in experiment [2] and 25.6 in experiment [3].
`Cn1cc2c(nc(NCCc3c[nH]c4ccccc34)n3nc(-c4ccco4)nc23)n1`: the pKi at Adenosine receptor A2b is 5.54; on Adenosine receptor A1 it was 5.90; on Adenosine receptor A3, 7.51; at Adenosine receptor A2a it was 7.11. Further, the Ratio Ki was 40.4 in experiment [1], 16.2 in experiment [2] and 2.49 in experiment [3].
Take `Cn1cc2c(nc(NC3CCCCCC3)n3nc(-c4ccco4)nc23)n1`: the pKi at Adenosine receptor A2b is 5.18; on Adenosine receptor A1, 6.65; on Adenosine receptor A3, 7.81; at Adenosine receptor A2a, 6.47. For the same compound, the Ratio Ki was 14.5 in experiment [1], 0.66 in experiment [2] and 21.8 in experiment [3].
For `CCC(C)Nc1nc2nn(C)cc2c2nc(-c3ccco3)nn12` (racemic), the pKi on Adenosine receptor A2b was 5.41; at Adenosine receptor A1, 6.88; on Adenosine receptor A3, 8.28; at Adenosine receptor A2a, 6.61. For the same compound, the results for the Ratio Ki in experiment [1], in experiment [2] and in experiment [3] were 25, 0.53 and 47.4, respectively.

In general, pKi refers to the negative decadic logarithm of the Ki, by convention in mol/L.
